Data as given in ChEMBL document CHEMBL1125645, “Specific bradycardic agents. 2. Heteroaromatic modifications in the side chain of specific bradycardic benzazepinones: chemistry, pharmacology, and structure-activity relationships” (1991).
The source made the active and inactive calls. The rule behind the calls is not given here.

Columns and labels:
[1] = tested on: Rattus norvegicus; assay: Bradycardic activity was evaluated in an anesthetized rat model as percent heart rate(beats/min) reduction 20 min after iv injection of 5 mg/kg; type: functional
Procedure, shortened: (§1)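 Male Chbb:THOM rats, 200-250 g, anesthetized with pentobarbital sodium 50 mg/kg ip, with the trachea cannulated and artificial respiration given. Heart rate was recorded continuously by an ECG-triggered beat-to-beat tachograph before and at 5 and 20 min after a single iv injection of 5 mg/kg. Values are % change from pre-dose, reported ± SEM.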

[2] = tested on: Rattus norvegicus; assay: Hypotensive activity was evaluated in an anesthetized rat model as percent mean aortic blood pressure(mm hg) reduction 5 min after iv injection of 5 mg/kg of the compound; NA=Not active; type: functional, organism-based; design: dose 5 mg/kg; conditions: Artery
Procedure, shortened: (§2)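 In pentobarbital-anesthetized (50 mg/kg ip), artificially ventilated male Chbb:THOM rats (200-250 g), mean aortic pressure was measured through a carotid artery cannula connected to an electromechanical transducer. Readings were taken before and 5 min after 5 mg/kg iv. Values are % change from baseline, ± SEM.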

[3] = tested on: Rattus norvegicus; assay: Bradycardic activity was evaluated in an anesthetized rat model as percent heart rate(beats/min) reduction 5 min after iv injection of 5 mg/kg; type: functional; procedure, shortened: as §1
[4] = species on record: Rattus norvegicus; assay: Delta HR ratio measured as the ratio of delta HR(20 min)/delta HR (5 min); type: functional
Procedure, shortened: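 Duration-of-action index: the % heart-rate reduction at 20 min divided by that at 5 min after 5 mg/kg iv. Rats were male Chbb:THOM, pentobarbital-anesthetized and ventilated, with heart rate taken from an ECG-triggered tachograph.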

[5] = tested on: Rattus norvegicus; assay: Hypotensive activity was evaluated in an anesthetized rat model as percent mean aortic blood pressure(mm hg) reduction 5 min after iv injection of 5 mg/kg; type: functional, Artery; procedure, shortened: as §2
[6] = species on record: Rattus norvegicus; assay: Ratio of heart rate reduction to mean arterial blood pressure reduction; type: functional
Procedure, shortened: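 Selectivity parameter S: the % heart-rate reduction divided by the % mean arterial pressure reduction, both read 5 min after 5 mg/kg iv in anesthetized, ventilated male Chbb:THOM rats. Heart rate came from an ECG-triggered tachograph and pressure from a carotid cannula.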

[7] = tested on: Rattus norvegicus; assay: Bradycardic activity was evaluated in an anesthetized rat model as percent heart rate(beats/min) reduction 20 min after iv injection of 5 mg/kg of the compound; NA=Not active; type: functional, organism-based; design: dose 5 mg/kg; procedure, shortened: as §1
[8] = tested on: Rattus norvegicus; assay: Bradycardic activity was evaluated in an anesthetized rat model as percent heart rate(beats/min) reduction 5 min after iv injection of 5 mg/kg of the compound; NA=Not active; type: functional, organism-based; design: dose 5 mg/kg; procedure, shortened: as §1

Structure (SMILES) | Delta HR [1] | Delta MAP [2] | Delta HR [3] | Ratio [4] | Delta MAP [5] | Selectivity [6] | Delta HR [7] | Delta HR [8]
COc1cc2c(cc1OC)CC(=O)N(CCCN(C)Cc1c(C)noc1C)CC2 | -14% | inactive | -5% | 2.8 | – | – | – | –
COc1cc2c(cc1OC)CC(=O)N(CCCN(C)CCCc1c[nH]c3ccccc13)CC2 | -47% | – | -62% | 0.76 | -34% | 1.8 | – | –
COc1cc2c(cc1OC)CC(=O)N(CCCN(C)Cc1ccccn1)CC2 | – | inactive | – | – | – | – | inactive | inactive
COc1cc2c(cc1OC)CC(=O)N(CCCN(C)CCc1cncc3cc(OC)c(OC)cc13)CC2 | -5% | inactive | -5% | 1 | – | – | – | –
COc1cc2c(cc1OC)CC(=O)N(CCCN(C)CCc1csc3ccccc13)CC2 | -51% | – | -66% | 0.78 | -55% | 1.2 | – | –
COc1cc2c(cc1OC)CC(=O)N(CCCN(C)CCc1cn(C)c3ccccc13)CC2 | -37% | – | -50% | 0.74 | -22% | 2.3 | – | –
COc1ccc(CCN(C)CCCN2CCc3cc(OC)c(OC)cc3CC2=O)cc1OC [ZATEBRADINE] | -46% | – | -56% | 0.83 | -21% | 2.6 | – | –
COc1cc2c(cc1OC)CC(=O)N(CCCN(C)Cc1csc3ccccc13)CC2 | -7% | – | -18% | 0.4 | -27% | 0.66 | – | –
COc1cc2c(cc1OC)CC(=O)N(CCCN(C)CCc1cc3ccccc3o1)CC2 | -45% | – | -67% | 0.67 | -39% | 1.7 | – | –
COc1cc2c(cc1OC)CC(=O)N(CCCN(C)CCc1coc3ccccc13)CC2 | -39% | – | -54% | 0.72 | -39% | 1.4 | – | –
COc1cc2c(cc1OC)CC(=O)N(CCCN(C)CCc1csc3cccc(OC)c13)CC2 | -24% | – | -34% | 0.72 | -21% | 1.6 | – | –
COc1cc2c(cc1OC)CC(=O)N(CCCN(C)CCc1cccnc1)CC2 | -18% | – | -12% | 1.5 | -11% | 1.1 | – | –
COc1cc2c(cc1OC)CC(=O)N(CCCN(C)CCc1ccccn1)CC2 | -16% | inactive | -15% | 1.1 | – | – | – | –
COc1cc2c(cc1OC)CC(=O)N(CCCN(C)CCCc1csc3ccccc13)CC2 | -45% | – | -65% | 0.69 | -46% | 1.4 | – | –
COc1cc2c(cc1OC)CC(=O)N(CCCN(C)CCc1ccco1)CC2 | -11% | – | -12% | 0.92 | -52% | 0.23 | – | –
COc1cc2c(cc1OC)CC(=O)N(CCCN(C)CCCc1ccco1)CC2 | -18% | – | -19% | 0.95 | -61% | 0.31 | – | –
COc1ccc2[nH]cc(CCN(C)CCCN3CCc4cc(OC)c(OC)cc4CC3=O)c2c1 | -29% | – | -32% | 0.92 | -18% | 1.8 | – | –
COc1cc2c(cc1OC)CC(=O)N(CCCN(C)CCc1csc3cc(OC)c(OC)cc13)CC2 | -17% | – | -24% | 0.71 | -17% | 1.4 | – | –
COc1cc2c(cc1OC)CC(=O)N(CCCN(C)CCc1csc3ccc(C)cc13)CC2 | -38% | – | -51% | 0.75 | -36% | 1.4 | – | –
COc1cc2c(cc1OC)CC(=O)N(CCCN(C)CCCCn1ccnc1)CC2 | – | inactive | – | – | – | – | inactive | inactive
